These results are taken from ChEMBL document CHEMBL4814034, “Discovery of N-amido-phenylsulfonamide derivatives as novel microsomal prostaglandin E2 synthase-1 (mPGES-1) inhibitors” (Bioorg Med Chem Lett, 2021).

The structures appear in SMILES notation.

A short description of data set [1]: Stability in human plasma assessed as parent compound remaining at 10 uM after 30 mins by UPLC-MS analysis. The data set is classed as ADME, cell-free. The note with it: read-out: Stabilty. In a few lines: (§1)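 Compounds at 10 µM incubated in human or rat plasma; % remaining after 30 min reported.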
Data set [2] is described as follows: Metabolic stability in human liver microsomes assessed as parent compound remaining at 1 uM incubated for 30 mins in presence of NADPH by LC-MS/MS analysis. The data set is classed as ADME, Microsome. The note with it: read-out: Stabilty. In a few lines: (§2)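 Single-point metabolic stability in mouse, rat, dog and human liver microsomes. Compound at 1.0 µM incubated with 1.0 mg/mL protein at 37 °C for 30 min; % parent remaining reported.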
In general terms: Liver microsomes are vesicles of endoplasmic reticulum, rich in cytochrome P450 enzymes.

A further data set concerns the target CYP2C19 (Homo sapiens, UniProt P33261). Put plainly: Inhibition of CYP2C19 in human liver microsomes assessed as enzyme remaining activity at 10 uM using mephenytoin as substrate incubated for 20 mins in presence of NADPH by LC-MS/MS analysis relative to control. The data set is classed as ADME. The conditions noted are these: probe mephenytoin, read-out: Activity. In short, it runs like this: (§3)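 CYP1A2, 2C9, 2C19, 2D6 and 3A4 activities measured with each compound at 10 µM; result given as % of control activity.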

Data set [3] is described as follows: Selectivity index, ratio of IC50 for inhibition of mPGES-1 in human A549 cells assessed as reduction in IL-1beta stimulated PGI2 production to IC50 for inhibition of mPGES-1 in human A549 cells assessed as reduction in IL-1 beta stimulated PGE2 production.
Data set [4] addresses T1, Prostaglandin E synthase (Homo sapiens, UniProt O14684).
T1 sequence (O14684 whole entry): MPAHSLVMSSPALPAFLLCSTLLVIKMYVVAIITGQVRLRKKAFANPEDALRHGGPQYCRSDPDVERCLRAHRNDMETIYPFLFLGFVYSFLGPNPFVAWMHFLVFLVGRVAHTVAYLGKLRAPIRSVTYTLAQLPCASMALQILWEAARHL
The data set is described as follows: Inhibition of mPGES-1 in human A549 cells assessed as reduction in IL-1beta stimulated PGE2 production incubated for 24 hrs by EIA. The data set is classed as cell-based.

A short description of data set [5]: Metabolic stability in rat liver microsomes assessed as parent compound remaining at 1 uM incubated for 30 mins in presence of NADPH by LC-MS/MS analysis. The data set is classed as ADME, Microsome. The conditions noted are these: read-out: Stabilty. In a few lines: as §2
A further data set has as its target CYP3A4 (Homo sapiens, UniProt P08684). Put plainly: Inhibition of CYP3A4 in human liver microsomes assessed as enzyme remaining activity at 10 uM using testosterone as substrate incubated for 20 mins in presence of NADPH by LC-MS/MS analysis relative to control. The data set is classed as ADME. The note with it: probe testosterone, read-out: Activity. In short, it runs like this: as §3

The target of data set [6] is T2, Prostaglandin E synthase (Mus musculus, UniProt Q9JM51).
T2 sequence (Q9JM51 whole entry): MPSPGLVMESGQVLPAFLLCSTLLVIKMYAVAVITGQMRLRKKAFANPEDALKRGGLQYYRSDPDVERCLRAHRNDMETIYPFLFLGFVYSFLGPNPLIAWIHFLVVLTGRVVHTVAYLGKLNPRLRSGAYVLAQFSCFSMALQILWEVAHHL
The data set is described as follows: Inhibition of mPGES-1 in mouse RAW264.7 cells assessed as reduction in LPS-stimulated PGE2 production. The data set is classed as cell-based.

Another data set concerns A549. The data set is described as follows: Cytotoxicity against human A549 cells assessed as cell viability incubated for 24 hrs in presence of IL-1beta by MTT assay. The data set is classed as cell-based. The note with it: a549, 24 h. In a few lines: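 A549 cells exposed to compounds at 1 µM with interleukin-1β (1 ng/mL) for 24 h; viability read by MTT assay.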
(Tetrazolium assays rely on reduction of a dye to a coloured formazan, in cell work by metabolically active cells.)

Data set [7] has as its target T1, Prostaglandin E synthase. The data set is described as follows: Inhibition of mPGES-1 activity in IL-1beta stimulated human A549 cells by cell-free assay. In short, it runs like this: (§4)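 Cell-free mPGES-1 assay using microsomal preparation from IL-1β-stimulated A549 cells. Preincubated with compounds or DMSO vehicle for 15 min on ice, then reacted 1 min with substrate. PGE2 production measured by EIA kit. Remaining activity expressed as % of control, mean ± SDs (n = 3).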

A short description of data set [8]: Metabolic stability in mouse liver microsomes assessed as parent compound remaining at 1 uM incubated for 30 mins in presence of NADPH by LC-MS/MS analysis. The conditions noted are these: read-out: Stabilty. The format is ADME, Microsome. In a few lines: as §2
The target in data set [9] is Voltage-gated inwardly rectifying potassium channel KCNH2 (Homo sapiens, UniProt Q12809). Put plainly: Binding affinity to human ERG.
The nature of data set [10]: Stability in rat plasma assessed as parent compound remaining at 10 uM after 30 mins by UPLC-MS analysis. The format is ADME, cell-free. The note with it: read-out: Stabilty. In short, it runs like this: as §1
Another data set concerns the target CYP2D6 (Homo sapiens, UniProt P10635). The data set is described as follows: Inhibition of CYP2D6 in human liver microsomes assessed as enzyme remaining activity at 10 uM using bufuralol as substrate incubated for 20 mins in presence of NADPH by LC-MS/MS analysis relative to control. The conditions noted are these: probe bufuralol, read-out: Activity. The data set is classed as ADME. In a few lines: as §3

The next data set deals with T3, CYP1A2 (Homo sapiens, UniProt P05177).
T3 sequence (P05177 whole entry): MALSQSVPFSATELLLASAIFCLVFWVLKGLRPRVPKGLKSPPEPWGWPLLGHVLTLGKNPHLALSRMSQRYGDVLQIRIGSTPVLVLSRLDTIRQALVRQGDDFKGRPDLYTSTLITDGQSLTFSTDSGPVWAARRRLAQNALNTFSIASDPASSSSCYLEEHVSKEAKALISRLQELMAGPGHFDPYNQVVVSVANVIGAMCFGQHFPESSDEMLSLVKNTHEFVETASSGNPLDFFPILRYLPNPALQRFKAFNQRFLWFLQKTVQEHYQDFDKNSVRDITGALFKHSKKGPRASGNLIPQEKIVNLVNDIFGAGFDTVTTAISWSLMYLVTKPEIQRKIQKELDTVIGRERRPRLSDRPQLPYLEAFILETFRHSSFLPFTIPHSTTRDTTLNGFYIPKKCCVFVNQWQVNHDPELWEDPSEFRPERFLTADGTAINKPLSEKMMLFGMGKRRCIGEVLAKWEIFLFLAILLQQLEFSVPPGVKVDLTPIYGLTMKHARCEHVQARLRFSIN
Put plainly: Inhibition of CYP1A2 in human liver microsomes assessed as enzyme remaining activity at 10 uM using phenacetin as substrate incubated for 20 mins in presence of NADPH by LC-MS/MS analysis relative to control. The data set is classed as ADME. The note with it: probe phenacetin, read-out: Activity. In short, it runs like this:
as §3

A further data set has as its target CYP2C9 (Homo sapiens, UniProt P11712). The data set is described as follows: Inhibition of CYP2C9 in human liver microsomes assessed as enzyme remaining activity at 10 uM using diclofenac as substrate incubated for 20 mins in presence of NADPH by LC-MS/MS analysis relative to control. The data set is classed as ADME. The note with it: probe diclofenac, read-out: Activity. In a few lines:
as §3

Data set [11] in a line: Metabolic stability in dog liver microsomes assessed as parent compound remaining at 1 uM incubated for 30 mins in presence of NADPH by LC-MS/MS analysis. The data set is classed as ADME, Canis lupus familiaris, Microsome. The conditions noted are these: read-out: Stabilty. In short, it runs like this: as §2
Data set [12] addresses T1, Prostaglandin E synthase. Put plainly: Inhibition of mPGES-1 activity in IL-1beta stimulated human A549 cells microsomes assessed as reduction in PGE2 production preincubated for 15 mins followed by PGH2 addition and measured after 1 mins by EIA. On the set-up: species or system Microsome. In short, it runs like this: as §4
The target in data set [13] is T4, Prostaglandin E synthase (Homo sapiens) (UniProt O14684).
T4 sequence (whole entry): T1 sequence (O14684 whole entry)
Put plainly: Potency index, ratio of MK886 IC50 to test compound IC50 for inhibition of mPGES-1 in human A549 cells microsomes. The note with it: Microsome.

Chain of CYP2D6 (P10635 whole entry): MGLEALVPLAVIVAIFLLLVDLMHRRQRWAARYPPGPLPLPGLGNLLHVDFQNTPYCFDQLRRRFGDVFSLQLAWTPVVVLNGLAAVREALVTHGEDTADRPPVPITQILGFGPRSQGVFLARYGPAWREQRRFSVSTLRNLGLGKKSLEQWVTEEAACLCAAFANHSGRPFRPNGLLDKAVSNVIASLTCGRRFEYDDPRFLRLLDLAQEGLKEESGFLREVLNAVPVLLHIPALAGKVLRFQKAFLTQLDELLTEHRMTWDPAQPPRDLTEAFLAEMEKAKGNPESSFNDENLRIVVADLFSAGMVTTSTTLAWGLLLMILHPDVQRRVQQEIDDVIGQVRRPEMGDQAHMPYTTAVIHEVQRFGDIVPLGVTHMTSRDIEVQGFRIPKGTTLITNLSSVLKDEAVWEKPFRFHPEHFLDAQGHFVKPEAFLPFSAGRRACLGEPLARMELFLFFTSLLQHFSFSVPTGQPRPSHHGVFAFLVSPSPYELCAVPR
Chain of Voltage-gated inwardly rectifying potassium channel KCNH2 (Q12809 whole entry): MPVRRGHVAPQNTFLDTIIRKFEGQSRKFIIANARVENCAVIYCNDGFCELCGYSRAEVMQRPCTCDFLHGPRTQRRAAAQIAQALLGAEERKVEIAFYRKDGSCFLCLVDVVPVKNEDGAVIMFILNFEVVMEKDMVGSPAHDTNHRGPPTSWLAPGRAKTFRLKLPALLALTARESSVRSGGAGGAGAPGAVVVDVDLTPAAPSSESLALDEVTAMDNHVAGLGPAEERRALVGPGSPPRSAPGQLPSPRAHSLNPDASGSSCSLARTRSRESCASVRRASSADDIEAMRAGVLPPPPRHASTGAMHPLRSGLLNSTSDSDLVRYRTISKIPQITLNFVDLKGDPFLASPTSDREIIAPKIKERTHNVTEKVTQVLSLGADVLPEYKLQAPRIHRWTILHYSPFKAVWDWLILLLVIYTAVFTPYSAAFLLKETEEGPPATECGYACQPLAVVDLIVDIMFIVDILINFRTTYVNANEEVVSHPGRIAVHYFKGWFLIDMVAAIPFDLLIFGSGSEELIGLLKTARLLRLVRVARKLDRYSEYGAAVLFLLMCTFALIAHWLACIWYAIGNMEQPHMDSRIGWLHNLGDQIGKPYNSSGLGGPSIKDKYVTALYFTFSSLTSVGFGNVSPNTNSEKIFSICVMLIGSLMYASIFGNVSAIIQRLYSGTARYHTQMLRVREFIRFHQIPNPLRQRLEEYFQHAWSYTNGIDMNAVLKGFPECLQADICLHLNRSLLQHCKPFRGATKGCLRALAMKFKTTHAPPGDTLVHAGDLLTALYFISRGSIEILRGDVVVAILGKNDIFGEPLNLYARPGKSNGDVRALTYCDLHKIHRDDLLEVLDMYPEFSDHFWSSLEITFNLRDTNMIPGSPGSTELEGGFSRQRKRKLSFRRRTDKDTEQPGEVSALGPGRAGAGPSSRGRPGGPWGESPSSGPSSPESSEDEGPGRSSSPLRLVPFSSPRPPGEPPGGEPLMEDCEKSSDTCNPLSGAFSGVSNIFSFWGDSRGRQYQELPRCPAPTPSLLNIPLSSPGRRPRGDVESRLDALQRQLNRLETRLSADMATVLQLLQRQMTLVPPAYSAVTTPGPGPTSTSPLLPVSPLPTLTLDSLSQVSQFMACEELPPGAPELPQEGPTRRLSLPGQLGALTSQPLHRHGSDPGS
Chain of CYP2C9 (P11712 whole entry): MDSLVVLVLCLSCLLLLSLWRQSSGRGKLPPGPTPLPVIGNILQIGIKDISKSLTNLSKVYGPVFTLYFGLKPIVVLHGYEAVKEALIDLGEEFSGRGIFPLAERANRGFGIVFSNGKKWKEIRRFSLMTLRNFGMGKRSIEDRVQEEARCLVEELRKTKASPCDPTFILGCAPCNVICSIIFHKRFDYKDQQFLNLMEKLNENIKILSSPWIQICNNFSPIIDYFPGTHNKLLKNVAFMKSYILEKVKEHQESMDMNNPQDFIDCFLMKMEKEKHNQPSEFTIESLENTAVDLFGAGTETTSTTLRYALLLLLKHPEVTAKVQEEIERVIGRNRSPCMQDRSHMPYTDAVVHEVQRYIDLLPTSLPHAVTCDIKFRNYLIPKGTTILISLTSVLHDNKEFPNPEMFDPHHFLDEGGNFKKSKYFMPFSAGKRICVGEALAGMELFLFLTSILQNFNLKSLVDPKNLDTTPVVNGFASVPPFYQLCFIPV
Chain of CYP2C19 (P33261 whole entry): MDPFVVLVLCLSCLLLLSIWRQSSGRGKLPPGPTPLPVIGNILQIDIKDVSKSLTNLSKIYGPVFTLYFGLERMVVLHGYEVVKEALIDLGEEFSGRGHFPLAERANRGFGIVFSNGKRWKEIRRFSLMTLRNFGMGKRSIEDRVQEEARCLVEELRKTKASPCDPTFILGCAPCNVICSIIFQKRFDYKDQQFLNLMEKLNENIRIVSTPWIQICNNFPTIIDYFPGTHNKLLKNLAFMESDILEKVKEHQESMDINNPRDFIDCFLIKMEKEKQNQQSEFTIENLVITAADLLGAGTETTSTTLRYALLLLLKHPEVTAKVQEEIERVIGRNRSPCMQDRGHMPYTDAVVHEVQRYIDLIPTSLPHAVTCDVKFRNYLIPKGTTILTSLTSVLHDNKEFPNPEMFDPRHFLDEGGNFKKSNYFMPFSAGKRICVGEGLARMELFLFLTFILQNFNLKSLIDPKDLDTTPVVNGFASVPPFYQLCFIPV
Chain of CYP3A4 (P08684 whole entry): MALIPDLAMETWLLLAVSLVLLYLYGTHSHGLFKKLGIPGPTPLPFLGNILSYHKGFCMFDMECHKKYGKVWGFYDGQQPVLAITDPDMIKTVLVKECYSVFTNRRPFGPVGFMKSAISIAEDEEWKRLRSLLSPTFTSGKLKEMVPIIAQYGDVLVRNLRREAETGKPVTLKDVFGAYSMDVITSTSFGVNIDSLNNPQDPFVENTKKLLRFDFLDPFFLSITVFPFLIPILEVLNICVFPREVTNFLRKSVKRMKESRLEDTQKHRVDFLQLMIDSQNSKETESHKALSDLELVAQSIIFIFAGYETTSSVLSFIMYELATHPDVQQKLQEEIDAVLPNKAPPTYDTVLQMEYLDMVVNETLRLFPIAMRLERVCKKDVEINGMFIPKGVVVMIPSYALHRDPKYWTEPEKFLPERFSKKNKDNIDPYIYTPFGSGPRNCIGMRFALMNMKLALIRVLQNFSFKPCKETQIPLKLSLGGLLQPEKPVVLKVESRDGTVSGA

Consider `O=C(Oc1ccc(OCc2ccccc2)cc1)N(Cc1ccccc1)S(=O)(=O)c1ccc(Cl)cc1`, for which the figures for the remaining at 0.5 h, 10 µM in data set [1] and in data set [10] were over 100% and 2.1%, respectively. Moreover, the remaining at 0.5 h, 1 µM in data set [2] amounted to 44.9%; in data set [5] it was 44.1%; in data set [8], 53.4%; in data set [11] it was 37.7%. Further, the activity at 20 min, 10 µM at CYP2C19 was 56.9%; at CYP3A4, over 100%; on CYP2D6, over 100%; at CYP1A2, 99.4%; on CYP2C9 it was 97%. Moreover, in [3], the “Ratio IC50” value stood at 8. The IC50 (in general, the concentration that inhibits the measured activity by half) at Prostaglandin E synthase [4] is 160 nM; on Prostaglandin E synthase [6], 340 nM; against Prostaglandin E synthase [7] it was 7370 nM; in data set [9] it was 5200 nM. The Activity with A549 is over 1 µM.
As for `O=C(Nc1ccc(OCc2ccccc2)cc1)N(Cc1ccccc1)S(=O)(=O)c1ccc(Cl)cc1`, the IC50 was over 30000 nM at Prostaglandin E synthase [12] and 610 nM on Prostaglandin E synthase [4]. In addition, the Activity in the data set on A549 was over 1 µM.
With `CC(C)c1ccc2c(c1)c(SC(C)(C)C)c(CC(C)(C)C(=O)O)n2Cc1ccc(Cl)cc1`, in the data set with A549, the Activity was over 1 µM.
Turning to `O=C(Oc1ccc(OCc2ccccc2)cc1)N(Nc1cccc(Cl)c1)S(=O)(=O)c1ccc(Cl)cc1`, the figures for the IC50 at Prostaglandin E synthase [12] and on Prostaglandin E synthase [4] were over 30000 nM and 150 nM, respectively. The Activity in the data set with A549 was over 1 µM.
For `O=C(Oc1ccc(OCc2ccccc2)cc1)N(Nc1ccccc1)S(=O)(=O)c1ccc(Cl)cc1`, the remaining at 0.5 h, 10 µM in data set [1] and in [10] was under 1% throughout. Also, the remaining at 0.5 h, 1 µM stood at 66.6% in [2], 16.3% in [5], 42.2% in data set [8] and 48.5% in [11]. Further, the IC50 was determined as 610 nM at Prostaglandin E synthase [12], 190 nM on Prostaglandin E synthase [4], 60 nM at Prostaglandin E synthase [6] and 9600 nM in data set [9]. Moreover, the activity at 20 min, 10 µM at CYP2C19 was 77.9%; on CYP3A4 it was 73.6%; at CYP2D6, 57.1%; at CYP1A2 it was 75.7%; at CYP2C9, 88.4%. Also, in the data set on A549, the Activity is over 1 µM.
On to `O=C(Nc1ccc(OCCCCc2ccccc2)cc1)N(Cc1ccccc1)S(=O)(=O)c1ccc(Cl)cc1`, for which the figures for the remaining at 0.5 h, 10 µM in data set [1] and in [10] were 45% and 1.3%, respectively. Besides, the remaining at 0.5 h, 1 µM in data set [2] is over 100%; in data set [5] it was 74.5%; in [8], 79%; in [11], 86.4%. Besides, the IC50 at Prostaglandin E synthase [12] was 490 nM; at Prostaglandin E synthase [4], 240 nM; in data set [9] it was over 10000 nM. Besides, the activity at 20 min, 10 µM on CYP2C19 worked out at 8.7%; at CYP3A4 it was 92.5%; at CYP2D6, 98.8%; on CYP1A2, 69.4%; at CYP2C9, 99.9%. Moreover, the “Ratio IC50” value was 4 in data set [3] and 8 in [13]. Also, the Activity in the data set on A549 was over 1 µM.
